This is an account of results in publication PMC11757988 (Scientific Reports, 2025).

Data set [1] is described as follows: Blood compatibility study. It counts as cell-based. The following applies: rat, heparinized whole blood. The essentials: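 Rat heparinized blood (0.2 mL) added to 3 mL normal saline containing test material at 1000 µg/mL, saline-only negative and distilled-water positive controls; 1 h at 37 °C with shaking; centrifuged 6000 rpm, 20 min; filtered supernatant read at 545 nm for released hemoglobin; activity = (sample − negative control absorbance)/positive control absorbance.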

Data set [2] is described as follows: In vivo pharmacokinetic study, intravenous. Also on record: species or system female Wistar rats. The following applies: rat. The essentials:
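Eight-week-old female Wistar rats (250 ± 10 g), single i.v. dose of test compound solution at 10 mg/kg (nanoparticles at equivalent dose), saline control group. Tail-vein blood (300 µL) at 1–38 h into heparinized tubes; plasma by chilled centrifugation; acetonitrile protein precipitation, nitrogen drying, methanol reconstitution; HPLC-UV with plasma calibration 0.5–20 µg/mL; mean ± SD, n = 6.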

Data set [3] is described as follows: Thermogravimetric analysis. Type of data set: physicochemical. To be noted: TGA. The essentials: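 Samples of about 5 mg in platinum pans heated from 5 °C to 900 °C at 10 °C per min under nitrogen flowing at 60 mL per min; percentage weight loss recorded against temperature.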
The mark [4] stands for this setting: female, Wistar, plasma, iv, 10 mg/kg.
The mark [5] stands for this setting: i.v., DZ 10 mg/kg equivalent, n = 6, listed as DZ-Solution.

Broadly, the MRT inf is the average time that molecules of a dose stay in the body. One may read the Tmax as the time at which the peak concentration occurs. A word on the AUC(0-inf): it is the area under the concentration-time curve extrapolated to infinity. By Cmax is commonly meant the maximum level reached in the sampled fluid or tissue. As usually defined, the half-life is how long it takes for the measured level to halve. In data set [1], `O=c1c(-c2ccc(O)cc2)coc2cc(O)ccc12` [DZ, daidzein] registered a hemolysis at 1 h, 1000 µg/mL of 0.98 ± 0.14%. Further, in data set [2] (setting [4]), the MRT inf was found to be 2.97 ± 0.95 h and the Tmax was 1 ± 0.78 h. Further, the AUC(0-inf) in data set [2] (female, Wistar, plasma, iv, 10 mg/kg, AUC0−∞, DZ 10 mg/kg equivalent, n = 6) amounted to 2300 µg·h/mL. The Cmax in data set [2] (female, Wistar, plasma, iv, 10 mg/kg, C max, DZ 10 mg/kg equivalent, n = 6) worked out at 382 µg/mL. Further, the half-life in data set [2] (female, Wistar, plasma, iv, 10 mg/kg, t1/2, rat, DZ 10 mg/kg equivalent, n = 6) is 3.45 h. In addition, in data set [2] (setting [5]), the “AUC0−∞” value turned out to be 2299.73 ± 0.67 µg·h/mL, the C max is given as 381.59 ± 1.12 µg/mL and the t1/2 was found to be 3.44 ± 0.44 h. In addition, in data set [3], the “Temperature at which decomposition started” value is 340–350 °C.
